What was measured:
Chymotrypsinogen A = Chymotrypsinogen A (Bos taurus, UniProt P00766); assay: Inhibitory concentration was measured against alpha-chymotrypsin
Plasminogen = Plasminogen (Rattus norvegicus, UniProt Q01177); assay: Inhibitory concentration was measured against plasmin
[1] = The compound was evaluated for its half-life period; assay type: ADME
How it was run: (§1)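 Compound, dissolved in DMSO, was spiked into human plasma and incubated at 37 °C. Stability was read as the percentage of intact compound left after 30 min. Half-life in human plasma was taken from this same incubation.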

[2] = The percent remaining in human plasma after 30 min was determined; assay type: ADME, cell-free; details: read-out: Stability; how it was run: as §1
Neutrophil elastase = target: T1, Neutrophil elastase (Homo sapiens, UniProt P08246); assay: Inhibitory concentration was measured against elastase
T1 sequence (P08246 whole entry): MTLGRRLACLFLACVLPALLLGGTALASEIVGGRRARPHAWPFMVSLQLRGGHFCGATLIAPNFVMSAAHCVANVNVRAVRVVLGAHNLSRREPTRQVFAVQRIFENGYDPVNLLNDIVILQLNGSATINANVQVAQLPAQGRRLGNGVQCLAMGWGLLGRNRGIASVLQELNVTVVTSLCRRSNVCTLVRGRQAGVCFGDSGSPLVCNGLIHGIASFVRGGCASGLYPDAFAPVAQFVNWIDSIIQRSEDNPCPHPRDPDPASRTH

Serine protease 1 = Serine protease 1 (Homo sapiens, UniProt P07477); assay: Inhibitory concentration was measured against trypsin
Serine protease 1, sequence (P07477 whole entry): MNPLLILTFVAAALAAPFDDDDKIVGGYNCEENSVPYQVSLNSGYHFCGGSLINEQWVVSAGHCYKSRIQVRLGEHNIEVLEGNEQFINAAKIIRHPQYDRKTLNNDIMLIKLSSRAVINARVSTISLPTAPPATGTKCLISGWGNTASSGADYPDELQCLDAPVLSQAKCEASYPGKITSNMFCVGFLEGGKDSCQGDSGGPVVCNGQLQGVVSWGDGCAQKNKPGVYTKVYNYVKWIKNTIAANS

Prothrombin = Prothrombin (Homo sapiens, UniProt P00734); assay: Inhibitory concentration was measured against thrombin
Chymase = target: T2, Chymase (Homo sapiens, UniProt P23946); assay: Inhibition of human Serine protease chymase
T2 sequence (P23946 whole entry): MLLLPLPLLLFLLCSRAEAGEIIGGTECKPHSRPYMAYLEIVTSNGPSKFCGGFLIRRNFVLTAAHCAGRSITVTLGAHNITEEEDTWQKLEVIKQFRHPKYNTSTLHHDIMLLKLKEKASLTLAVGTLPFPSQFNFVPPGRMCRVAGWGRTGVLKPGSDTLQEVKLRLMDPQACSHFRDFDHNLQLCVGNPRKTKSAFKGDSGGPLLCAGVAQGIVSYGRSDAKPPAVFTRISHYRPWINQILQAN

Plasminogen, sequence (Q01177 97-581 limits assumed): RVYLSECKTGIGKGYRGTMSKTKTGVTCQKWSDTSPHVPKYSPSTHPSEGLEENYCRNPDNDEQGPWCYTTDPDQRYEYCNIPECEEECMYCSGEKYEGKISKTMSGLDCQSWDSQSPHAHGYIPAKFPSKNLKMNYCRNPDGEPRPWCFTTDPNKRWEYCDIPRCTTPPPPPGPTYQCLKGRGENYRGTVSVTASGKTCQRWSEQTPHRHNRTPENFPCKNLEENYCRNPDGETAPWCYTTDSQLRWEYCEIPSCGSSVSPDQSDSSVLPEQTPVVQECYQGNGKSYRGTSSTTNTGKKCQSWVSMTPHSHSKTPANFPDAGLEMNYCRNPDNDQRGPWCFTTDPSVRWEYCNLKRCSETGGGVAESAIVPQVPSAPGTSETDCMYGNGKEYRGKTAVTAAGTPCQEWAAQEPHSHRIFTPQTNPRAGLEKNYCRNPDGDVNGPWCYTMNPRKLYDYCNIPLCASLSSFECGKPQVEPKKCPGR
Plasminogen, sequence (Q01177 582-812 limits assumed): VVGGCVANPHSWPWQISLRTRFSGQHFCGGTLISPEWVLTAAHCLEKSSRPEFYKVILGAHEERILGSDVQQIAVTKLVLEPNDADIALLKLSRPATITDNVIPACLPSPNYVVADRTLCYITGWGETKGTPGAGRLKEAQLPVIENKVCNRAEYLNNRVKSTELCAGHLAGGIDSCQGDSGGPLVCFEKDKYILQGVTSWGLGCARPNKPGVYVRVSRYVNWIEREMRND

remaining at 0.5 h [2] [%]	Compound	also measured
87	CCOc1ccccc1C(=O)N[C@]1(OC)C(=O)N2C(C(=O)OCc3ccc(C(=O)O)cc3)=C(CSc3nnnn3C)CO[C@@H]21	IC50 (Chymotrypsinogen A): 160 nM; IC50 (Plasminogen): > 10000 nM; half-life [1]: 1.5 h; IC50 (Neutrophil elastase): 9500 nM; IC50 (Serine protease 1): 2100 nM; IC50 (Prothrombin): 3600 nM; IC50 (Chymase): 27 nM
13	CO[C@@]1(NC(=O)Cc2ccc(O)cc2)C(=O)N2C(C(=O)OCc3cccc(C)c3)=C(CSc3nnc(C)s3)CO[C@@H]21	–
73	COc1ccccc1C(=O)N[C@]1(OC)C(=O)N2C(C(=O)OC(c3ccccc3)c3ccccc3)=C(CSc3nnnn3C)CO[C@@H]21	–
42	CO[C@@]1(NC(=O)c2ccccc2OC(C)C)C(=O)N2C(C(=O)OCc3ccc(C(=O)O)cc3)=C(CSc3nnnn3C)CO[C@@H]21	–
40	CO[C@@]1(NC(=O)Cc2ccc(O)cc2)C(=O)N2C(C(=O)OC(c3ccccc3)c3ccccc3)=C(CSc3nnnn3C)CO[C@@H]21	–
26	CCCOc1ccccc1C(=O)N[C@]1(OC)C(=O)N2C(C(=O)OCc3ccc(C(=O)O)cc3)=C(CSc3nnnn3C)CO[C@@H]21	–
10	CO[C@@]1(NC(=O)Cc2ccc(O)cc2)C(=O)N2C(C(=O)OCc3cccc(C)c3)=C(CSc3nnnn3C)CO[C@@H]21	–
5	CO[C@@]1(NC(=O)Cc2ccc(O)cc2)C(=O)N2C(C(=O)OCc3cccc(C)c3)=C(CSc3nnnn3CC(=O)O)CO[C@@H]21	–
63	CO[C@@]1(NC(=O)c2ccccc2Oc2ccccc2)C(=O)N2C(C(=O)OCc3ccc(C(=O)O)cc3)=C(CSc3nnnn3C)CO[C@@H]21	–
53	CO[C@@]1(NC(=O)Cc2ccc(N(C)C)cc2)C(=O)N2C(C(=O)OC(c3ccccc3)c3ccccc3)=C(CSc3nnnn3C)CO[C@@H]21	–
59	CO[C@@]1(NC(=O)Cc2ccc(O)cc2)C(=O)N2C(C(=O)OCc3cccc(C)c3)=C(C)CO[C@@H]21	IC50 (Chymase): > 10000 nM
26	COc1ccccc1C(=O)N[C@]1(OC)C(=O)N2C(C(=O)OCc3ccc(C(=O)O)cc3)=C(CSc3nnnn3C)CO[C@@H]21	–
39	CCC(C)Oc1ccccc1C(=O)N[C@]1(OC)C(=O)N2C(C(=O)OCc3ccc(C(=O)O)cc3)=C(CSc3nnnn3C)CO[C@@H]21 (stereo partly drawn)	–
11	COc1ccccc1C(=O)N[C@]1(OC)C(=O)N2C(C(=O)OCc3cccc(C)c3)=C(CSc3nnnn3CC(=O)O)CO[C@@H]21	half-life [1]: < 0.167 h

Reference: ChEMBL document CHEMBL1132791, “1-Oxacephem-based human chymase inhibitors: discovery of stable inhibitors in human plasma” (Bioorg Med Chem Lett, 2000)
